Data set [1] deals with T1, Amine oxidase [flavin-containing] A (Homo sapiens, UniProt P21397).
T1 sequence (P21397 whole entry): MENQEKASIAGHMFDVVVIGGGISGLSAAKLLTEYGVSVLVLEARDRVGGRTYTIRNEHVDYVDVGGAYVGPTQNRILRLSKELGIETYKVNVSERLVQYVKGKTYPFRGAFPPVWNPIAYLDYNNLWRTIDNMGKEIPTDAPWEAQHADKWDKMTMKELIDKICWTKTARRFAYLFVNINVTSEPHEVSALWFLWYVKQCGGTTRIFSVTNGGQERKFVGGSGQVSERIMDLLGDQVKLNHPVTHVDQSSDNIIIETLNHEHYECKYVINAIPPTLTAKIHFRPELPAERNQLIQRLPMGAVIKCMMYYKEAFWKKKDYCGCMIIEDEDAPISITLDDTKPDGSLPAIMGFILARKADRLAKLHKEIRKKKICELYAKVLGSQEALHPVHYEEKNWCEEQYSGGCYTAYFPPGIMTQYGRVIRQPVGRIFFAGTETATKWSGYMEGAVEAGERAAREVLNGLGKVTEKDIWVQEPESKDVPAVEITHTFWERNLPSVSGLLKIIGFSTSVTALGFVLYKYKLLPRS
Kind of data set: Inhibition of human recombinant MAOA expressed in baculovirus-infected BTI insect cells assessed as conversion of p-tyramine into p-hydroxyphenyl-acetaldehyde at 100 uM after 15 mins by fluorimetric assay. Particulars: 0.25 h; call rule not given here. In a few lines:
(§1)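 Recombinant hMAO-A or hMAO-B was adjusted to the same velocity (165 pmol p-tyramine/min; specific activity 150 nmol/min/mg for A, 22 for B). Enzyme and drug in 0.05 M sodium phosphate pH 7.4 were preincubated 15 min at 37 °C. Amplex Red, 1 U/mL HRP and 1 mM p-tyramine (final) were added, and resorufin fluorescence was read at 37 °C. Values were background-subtracted against enzyme-free blanks with vehicle controls.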

The target in data set [2] is T2, Amine oxidase [flavin-containing] B (Homo sapiens, UniProt P27338).
T2 sequence (P27338 whole entry): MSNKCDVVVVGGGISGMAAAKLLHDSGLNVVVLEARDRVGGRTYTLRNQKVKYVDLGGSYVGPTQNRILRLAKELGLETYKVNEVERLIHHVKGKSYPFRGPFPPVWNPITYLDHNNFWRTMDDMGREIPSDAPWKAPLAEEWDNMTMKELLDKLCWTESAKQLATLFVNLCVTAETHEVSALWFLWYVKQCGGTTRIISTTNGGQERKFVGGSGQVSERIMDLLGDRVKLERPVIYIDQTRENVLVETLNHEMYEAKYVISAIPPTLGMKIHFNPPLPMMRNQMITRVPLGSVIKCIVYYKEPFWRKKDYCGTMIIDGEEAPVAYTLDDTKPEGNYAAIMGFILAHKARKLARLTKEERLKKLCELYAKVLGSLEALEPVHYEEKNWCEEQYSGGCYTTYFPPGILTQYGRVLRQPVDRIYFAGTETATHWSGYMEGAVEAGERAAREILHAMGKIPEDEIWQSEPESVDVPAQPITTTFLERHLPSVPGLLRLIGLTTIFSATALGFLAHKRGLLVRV
The experiment in a line: Inhibition of human recombinant MAOB expressed in baculovirus-infected BTI insect cells assessed as using transformed p-tyramine after 15 mins by fluorimetric assay. It counts as single protein.

The species entered for another data set is Homo sapiens. The experiment in a line: Selectivity index, ratio of IC50 for human recombinant MAOA to IC50 for human recombinant MAOB. In a few lines: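 The index is IC50(MAO-A)/IC50(MAO-B) from the fluorimetric Amplex Red/p-tyramine assay on recombinant human isoforms.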
Data set [3] addresses T2, Amine oxidase [flavin-containing] B. Kind of data set: Inhibition of human recombinant MAOB expressed in baculovirus-infected BTI insect cells assessed as using transformed p-tyramine at 100 uM after 15 mins by fluorimetric assay. Particulars: 0.25 h. The procedure, abridged: as §1

Usually IC50 stands for the concentration that gives 50% inhibition.

`COc1ccc(-c2c(O)c3cc(C)ccc3oc2=O)cc1Cl`: the “inhibition (INH)” value in data set [1] is on record as “Not Active”. In data set [2], the IC50 turned out to be 42.7 µM. Also, the Ratio IC50 in the data set listed under Homo sapiens was above 2.3.
Taken in the same sequence, the figures for `COc1ccc(-c2c(O)c3ccccc3oc2=O)cc1` were “Not Active”, 69.6 µM and above 1.4.
In the same order, the values of `COc1ccc(-c2c(O)c3cc(Cl)ccc3oc2=O)cc1Cl` are “Not Active”, 2.79 µM and above 36.
`O=c1oc2ccccc2c(O)c1-c1ccccc1`: the “inhibition (INH)” value in data set [1] and in data set [3] was “Not Active” in each case.
For `COc1ccc(-c2c(O)c3ccccc3oc2=O)cc1Cl`, in data set [1], the “inhibition (INH)” value is given as “Not Active”.
Regarding `COc1ccc(-c2c(O)c3cc(Cl)ccc3oc2=O)cc1`, the “inhibition (INH)” value in data set [1] and in data set [3] was “Not Active” each time.
Regarding `COc1ccc(-c2c(O)c3cc(C)ccc3oc2=O)cc1`, the “inhibition (INH)” value in data set [1] was “Not Active”. The concentration for half-maximal inhibition (IC50) in data set [2] was 32 µM. Also, the Ratio IC50 in the data set filed under Homo sapiens is above 3.1.
